Test results from ChEMBL document CHEMBL1759862, “Tricyclic compounds containing nonenolizable cyano enones. A novel class of highly potent anti-inflammatory and cytoprotective agents” (J Med Chem, 2011).
Calls of active or inactive are those of the source. The rule behind the calls is not given here.

What was measured:
[1] = Antiinflammatory activity in CD-1 mouse Macrophage assessed as inhibition of IFN-gamma induced NO production after 48 hrs by Griess reaction; assay type: functional, cell-based
[2] = molecular target: NAD(P)H dehydrogenase [quinone] 1 (Mus musculus) (UniProt Q64669); experiment: Induction of NQO1 activity in mouse Hepa-1c1c7 cells after 48 hrs; assay type: cell-based
[3] = Cytotoxicity against CD-1 mouse macrophages at 10 uM; assay type: cell-based; conditions: macrophage
RAW264.7 [4] = experiment: Antiinflammatory activity in mouse RAW264.7 cells assessed as inhibition of IFN-gamma induced NO production after 24 hrs by Griess reaction; assay type: functional, cell-based
In short: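 RAW 264.7 cells exposed to serial concentrations of compound together with IFN-γ (10 ng/mL) for 24 h; NO in supernatants quantified by Griess reaction. IC50 tested over 0.1 pM to 10 μM in 10-fold steps; values averaged from two separate experiments.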

RAW264.7 [5] = experiment: Induction of HO-1 expression in mouse RAW264.7 cells at 10 nM after 6 hrs by Western blotting; assay type: functional, cell-based
In short: (§1)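 RAW 264.7 macrophages were exposed to compound at 10–100 nM for 6 h. HO-1 protein was detected by Western blot of total cell lysates.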

RAW264.7 [6] = experiment: Induction of HO-1 expression in mouse RAW264.7 cells at 100 nM after 6 hrs by Western blotting; assay type: functional, cell-based; in short: as §1
RAW264.7 [7] = experiment: Induction of HO-1 expression in mouse RAW264.7 cells at 30 nM after 6 hrs by Western blotting; assay type: functional, cell-based
In short: (§2)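 RAW cells treated with compound for 6 h (30–300 nM range); HO-1 detected in total cell lysates by Western blot.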

RAW264.7 [8] = experiment: Induction of HO-1 expression in mouse RAW264.7 cells at 300 nM after 6 hrs by Western blotting; assay type: functional, cell-based; in short: as §2
[9] = Mus musculus, CD-1, Macrophage, 48 h

NAD(P)H dehydrogenase [quinone] 1 (Mus musculus), sequence (Q64669 whole entry): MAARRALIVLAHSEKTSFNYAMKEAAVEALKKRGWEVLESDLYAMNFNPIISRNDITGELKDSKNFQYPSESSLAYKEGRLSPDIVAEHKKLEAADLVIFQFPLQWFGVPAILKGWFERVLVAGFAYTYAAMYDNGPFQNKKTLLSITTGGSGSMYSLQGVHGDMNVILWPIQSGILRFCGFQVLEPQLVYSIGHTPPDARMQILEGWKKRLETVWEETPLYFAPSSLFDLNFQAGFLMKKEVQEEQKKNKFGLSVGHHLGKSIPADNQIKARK

Structure (SMILES)	CD [2]	Activity [3]	IC50 (RAW264.7 [4]; Mus musculus, RAW264.7, 24 h)	other results
CC1(C)C(=O)C(C#N)=C[C@@]2(C)C3=CC(=O)C=C[C@@]3(C)CC[C@H]12	140 nM	Non-toxic	–	IC50 [1, 9]: 58 nM
CC1(C)C(=O)C(C#N)=C[C@@]2(C)C3=CC(=O)C(C#N)=C[C@@]3(C)CC[C@H]12	19 nM	Non-toxic	–	IC50 [1, 9]: 1.3 nM
CC1(C)C(=O)C(C#N)=C[C@@]2(C)C3=CC(=O)CC[C@@]3(C)CC[C@H]12	–	Non-toxic	–	IC50 [1, 9]: 26 nM
C#C[C@]12C=C(C#N)C(=O)C=C1[C@@]1(C)C=C(C#N)C(=O)C(C)(C)[C@@H]1CC2 [listing 1 of 2 here]	–	–	–	IC50 (RAW264.7 [4]; raw264.7): 3 nM
CC1(C)C(=O)C(C#N)=C[C@]2(C)C3=CC(=O)C(C#N)=C[C@]3(C)CC[C@@H]12 [listing 1 of 2 here]	–	–	–	IC50 ([1]; macrophage): 14 nM
C#C[C@]12C=C(C#N)C(=O)C=C1[C@@]1(C)C=C(C#N)C(=O)C(C)(C)[C@@H]1CC2 [listing 2 of 2 here]	2.7 nM	–	–	Activity (RAW264.7 [5]): Active; Activity (RAW264.7 [6]): Active
CC1(C)C(=O)C(C#N)=C[C@]2(C)C3=CC(=O)C(C#N)=C[C@]3(C#C[Si](C)(C)C)CC[C@@H]12	3 nM	–	–	Activity (RAW264.7 [5]): Active; Activity (RAW264.7 [6]): Active
CC1(C)C(=O)C(C#N)=C[C@]2(C)C3=CC(=O)C(C#N)=C[C@]3(C)CC[C@@H]12 [listing 2 of 2 here]	150 nM	–	–	–
CC1(C)C(=O)C(C#N)=C[C@]2(C)C3=CC(=O)C=C[C@]3(C)CC[C@@H]12	170 nM	–	–	–
CC1(C)C(=O)C(C#N)=C[C@]2(C)C3=CC(=O)C(C#N)=C[C@]3(C#C[Si](C)(C)C(C)(C)C)CCC12 (mixture of isomers)	150 nM	–	80 nM	–
CC1(C)C(=O)C(C#N)=C[C@]2(C)C3=CC(=O)CCCC3(F)CC[C@@H]12 (mixture of isomers)	–	–	360 nM	–
CC1(C)C(=O)C(C#N)=C[C@]2(C)C3=CC(=O)C(C#N)=C[C@]3(C#Cc3nccs3)CCC12 (mixture of isomers)	35 nM	–	10 nM	Activity (RAW264.7 [7]): Active; Activity (RAW264.7 [8]): Active
CC1(C)C(=O)C(C#N)=C[C@]2(C)C3=CC(=O)C(C(N)=O)=C[C@]3(C)CC[C@@H]12 (racemic)	–	Non-toxic	–	–
CC(=O)O[C@@H]1CCC=C2[C@@]3(C)C=C(C#N)C(=O)C(C)(C)[C@@H]3CC[C@]21C (racemic)	–	Non-toxic	–	–
CC1(C)C(=O)C(C#N)=C[C@]2(C)C3=CCC[C@@H](O)[C@]3(C)CC[C@@H]12 (racemic)	–	Non-toxic	–	–
CC1(C)C(=O)C(C#N)=C[C@]2(C)C3=CC(=O)C[C@@H](O)[C@]3(C)CC[C@@H]12 (racemic)	–	Non-toxic	–	–
COC(=O)C#C[C@]12C=C(C#N)C(=O)C=C1[C@@]1(C)C=C(C#N)C(=O)C(C)(C)[C@@H]1CC2 (racemic)	85 nM	–	20 nM	Activity (RAW264.7 [7]): Active; Activity (RAW264.7 [8]): Active
CC1(C)C(=O)C(C#N)=C[C@]2(C)C3=CC(=O)CC[C@]3(CO)CC[C@@H]12 (racemic)	–	–	350 nM	–
CC1(C)C(=O)C(C#N)=C[C@]2(C)C3=CC(=O)CC[C@]3(CO[Si](C)(C)C(C)(C)C)CC[C@@H]12 (racemic)	–	–	480 nM	–
CC1(C)C(=O)C(C#N)=C[C@]2(C)C3=CC(=O)C(C#N)=C[C@]3(C#CC(=O)O)CC[C@@H]12 (racemic)	150 nM	–	100 nM	–
C#CC#C[C@]12C=C(C#N)C(=O)C=C1[C@@]1(C)C=C(C#N)C(=O)C(C)(C)[C@@H]1CC2 (racemic)	–	–	3 nM	Activity (RAW264.7 [7]): Active; Activity (RAW264.7 [8]): Active
CC1(C)C(=O)C(C#N)=C[C@]2(C)C3=CC(=O)CC[C@]3(C=O)CC[C@@H]12 (racemic)	–	–	83 nM	–
CC(C)(C)OC(=O)NC[C@]12CCC(=O)C=C1[C@@]1(C)C=C(C#N)C(=O)C(C)(C)[C@@H]1CC2 (racemic)	–	–	64 nM	–
CC1(C)C(=O)C(C(=O)O)=C[C@]2(C)C3=CC(=O)C(C#N)=C[C@]3(C)CC[C@@H]12 (racemic)	–	Non-toxic	–	IC50 [1, 9]: > 600 nM
CC1(C)C(=O)C(C#N)=C[C@]2(C)C3=CC(=O)CC[C@]3(C#N)CC[C@@H]12 (racemic)	–	–	64 nM	–
COC(=O)C1=C[C@]2(C)C3=CC(=O)C(C#N)=C[C@]3(C)CC[C@H]2C(C)(C)C1=O (racemic)	–	Non-toxic	–	IC50 [1, 9]: > 60 nM
CC(=O)OC[C@]12CCC(=O)C=C1[C@@]1(C)C=C(C#N)C(=O)C(C)(C)[C@@H]1CC2 (racemic)	–	–	85 nM	–
CC1(C)C(=O)C(C#N)=C[C@]2(C)C3=CC(=O)CC[C@]3(C)CC[C@@H]12 (racemic)	–	Non-toxic	57 nM	IC50 [1, 9]: 19 nM
